Publication PMC5224916 (Journal of controlled release : official journal of the …, 2016)

Tests used:
[1] = system: Caco2, MCF7, and MDA-MB-231 cells; assay: In vitro cellular uptake assays; assay type: cell-based, human; settings: 2 h incubation
In short: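 Caco2, MCF7 and MDA-MB-231 cells were incubated 2 h with free DiD or DiD-loaded plain or Fc-targeted nanoparticles, then fixed in 4% formalin in PBS. Membranes were labelled with a lipophilic dye and nuclei counterstained with DAPI; cells were examined by fluorescence microscopy. For competition, cells were pretreated 30 min with IgG Fc fragments.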

[2] = system: intestinal epithelium (duodenum villi); assay: In vivo intestinal uptake of nanoparticles; set-up: species or system CD-1 mice and nude mice; settings: 0.5 mg/kg oral gavage, 2 h, CD-1 and nude mice
[3] = system: Caco2 cell monolayers; assay: Caco2 cell monolayer permeability assay; assay type: in vitro ADME, human; settings: apical to basolateral, 5 µg/mL, 120 min, 37°C, HPLC
In short: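 Caco2 cells grown on polycarbonate Transwell inserts, with monolayer integrity followed by TEER. Free or nanoparticle-formulated test compound (5 µg/mL) added apically; apical-to-basolateral transport tracked over 120 min by HPLC. Papp = (∂Q/∂t)/(A×C₀). For competition, cells were pretreated 30 min with IgG Fc fragments; transported Fc was quantified by human IgG Fc ELISA. Means ± SEM, at least three independent experiments.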

[4] = system: MCF7 cells; assay: Cell cycle distribution assay; assay type: cell-based, human; settings: MCF7, 24 h, tested 0, 20, 50, 100 ng/mL
[5] = system: MDA-MB-231 cells; assay: Cell cycle distribution assay; assay type: cell-based, human; settings: MDA-MB-231, 24 h, tested 0, 20, 50, 100 ng/mL
[6] = molecular target: MDM2 (Homo sapiens, UniProt Q00987); assay: Western blotting of MDM2, p53 and p21 in breast cancer cells; assay type: cell-based; settings: 20 ng/mL, 24 h, MCF7 and MDA-MB-231 cells
MDM2, sequence (Q00987 whole entry): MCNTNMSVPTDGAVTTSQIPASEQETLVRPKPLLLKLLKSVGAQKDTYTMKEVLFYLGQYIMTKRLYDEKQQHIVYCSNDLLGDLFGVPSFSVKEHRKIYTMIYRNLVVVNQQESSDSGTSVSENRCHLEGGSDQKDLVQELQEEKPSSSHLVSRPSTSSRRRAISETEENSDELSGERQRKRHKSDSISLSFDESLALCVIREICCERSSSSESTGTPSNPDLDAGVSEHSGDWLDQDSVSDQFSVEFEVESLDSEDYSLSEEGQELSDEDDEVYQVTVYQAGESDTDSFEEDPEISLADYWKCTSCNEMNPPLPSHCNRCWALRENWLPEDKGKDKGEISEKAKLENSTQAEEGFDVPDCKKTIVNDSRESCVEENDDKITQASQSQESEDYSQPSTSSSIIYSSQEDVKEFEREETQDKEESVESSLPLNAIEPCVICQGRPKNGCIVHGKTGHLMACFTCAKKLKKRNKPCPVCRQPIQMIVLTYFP

[7] = Plasma pharmacokinetics after oral administration; assay type: in vivo; settings: 160 mg/kg oral, female CD-1 mice
In short: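 Female CD-1 mice were randomised into three groups and given a single oral dose of 160 mg/kg: free compound in PEG400:ethanol:saline (57.1:14.3:28.6), plain nanoparticles or Fc-targeted nanoparticles.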

[8] = system: MDA-MB-231 orthotopic tumors; assay: MDA-MB-231 orthotopic tumor model, in vivo efficacy; set-up: species or system nude mice; settings: 160 mg/kg/day oral
In short: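 Female athymic nu/nu mice, 4–6 weeks, received 1×10⁶ MDA-MB-231 cells in the second thoracic mammary fat pad under anaesthesia. After 2 weeks, mice were split into groups of 10. Dosing was by oral gavage, 5 days/week for 24 days: free compound in PEG400:ethanol:saline (57.1:14.3:28.6) or nanoparticles at 160 mg/kg/day, Fc-targeted form at 80 or 160 mg/kg/day; controls got vehicle. Mice with lung metastasis were counted at the end.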

| Structure (SMILES) | Cellular uptake of DiD (fluorescence microscopy) [1] | DiD fluorescence in the villi of the duodenum [2] | Apparent permeability coefficient (Papp) [3] [×10⁻⁶ cm/s] | Concentration at which G2/M phase cell cycle arrest starts to be induced [4] [ng/mL] | Concentration at which G2/M phase cell cycle arrest starts to be induced [5] [ng/mL] | Effect on MDM2, p53 and p21 expression [6] | Cmax (peak plasma concentration of SP141) [7] [ng/mL] | Inhibition of MDA-MB-231 tumor growth ([8]; 5 days/week, Day 24) [%] | Incidence of lung metastasis (mice with metastatic lesions in the lungs) ([8]; 24 days, 10 mice/group) |
| --- | --- | --- | --- | --- | --- | --- | --- | --- | --- |
| CCCCCCCCCCCCCCCCCCN1C(=CC=CC=CC2=[N+](CCCCCCCCCCCCCCCCCC)c3ccccc3C2(C)C)C(C)(C)c2ccccc21.[O-][Cl+3]([O-])([O-])[O-] [DiD, 1,1'-dioctadecyl-3,3,3',3'-tetramethylindodicarbocyanine perchlorate] | unable to diffuse into the cells | not observed |  |  |  |  |  |  |  |
| COc1ccc2[nH]c3c(-c4cccc5ccccc45)nccc3c2c1 [SP141] |  |  | 70 | 100 | 100 | did not show significant effects | 4300 | 51 | 4/10 |
